# According to ChEMBL document CHEMBL1128396, “Synthesis and biological evaluation of a series of new parenteral optically active 3-[[(N-alkylpyridinium-4'-yl)thio]methyl]-2-oxaisocephems” (1995):
# Key:
# Format in all cases: functional
# [1] = test system: Staphylococcus epidermidis; experiment: Antibacterial activity was determined against Staphylococcus epidermidis ATCC 12228 (Gram-positive)
# How it was run: (§1)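 2-fold agar dilution on Müller-Hinton agar. Overnight broth cultures were diluted to about 10^6 CFU/mL, and 10^4 CFU/spot was applied to plates with graded drug concentrations. Plates were incubated 18 h at 37 °C.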
# [2] = test system: Klebsiella pneumoniae; experiment: Antibacterial activity was determined against Klebsiella pneumoniae NCTC 9632 (Gram-negative); how it was run: as §1
# [3] = test system: Staphylococcus aureus; experiment: Antibacterial activity was determined against Staphylococcus aureus FDA 209P (Gram-positive); how it was run: as §1
# [4] = test system: Serratia marcescens; experiment: Antibacterial activity was determined against Serratia marcescens ATCC 12648 (Gram-negative); how it was run: as §1
# [5] = test system: Enterococcus faecalis; experiment: Antibacterial activity was determined against Enterococcus faecalis ATCC 21212 (Gram-positive); how it was run: as §1
# [6] = test system: Pseudomonas aeruginosa; experiment: Antibacterial activity was determined against Pseudomonas aeruginosa ATCC 10145 (Gram-negative); how it was run: as §1
# [7] = test system: Staphylococcus aureus; experiment: Antibacterial activity was determined against Methicillin-resistant Staphylococcus aureus (MRSA) 5038 (Gram-positive)
# [8] = test system: Escherichia coli; experiment: Antibacterial activity was determined against Escherichia coli NIHJ JC-2 (Gram-negative); how it was run: as §1
# [9] = test system: Mus musculus; experiment: Antibacterial activity was determined against Staphylococcus aureus Smith at a challenge dose of 1.32*10e7 (cells/mouse) administered subcutaneously; settings: sc
# How it was run: (§2)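 Cultures were grown overnight at 37 °C in tryptic soy broth (S. aureus, MRSA, E. faecalis) or Müller-Hinton broth (E. coli, S. pneumoniae). Graded doses were given subcutaneously 1 h post-infection. ED50 was calculated by probit from day-7 survival, with 95% confidence limits.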
# [10] = test system: Mus musculus; experiment: Antibacterial activity was determined against MRSA 5038 at a challenge dose of 1.00*10e7 (cells/mouse) administered subcutaneously; settings: sc; how it was run: as §2
# [11] = test system: Enterococcus faecalis; experiment: In vitro antibacterial activity against clinical isolates Enterococcus faecalis was determined; how it was run: as §1
# [12] = test system: Mus musculus; experiment: Antibacterial activity was determined against Streptococcus pneumoniae C 0096 at a challenge dose of 1.60*10e2 (cells/mouse) administered subcutaneously; settings: sc; how it was run: as §2
# [13] = test system: Mus musculus; experiment: Antibacterial activity was determined against MRSA 5120 at a challenge dose of 7.6*10e7 (cells/mouse) administered subcutaneously; settings: sc; how it was run: as §2
# [14] = test system: Mus musculus; experiment: Antibacterial activity was determined against Escherichia coli 29 at a challenge dose of 1.35*10e6 (cells/mouse) administered subcutaneously; settings: sc; how it was run: as §2
# [15] = test system: Streptococcus pneumoniae; experiment: In vitro antibacterial activity against clinical isolates Ampicillin-insensitive Streptococcus pneumoniae was determined; how it was run: as §1
# [16] = test system: Staphylococcus aureus; experiment: […] was determined against MRSA 5120
# [17] = test system: Mus musculus; experiment: Antibacterial activity was determined against Enterococcus faecalis C 0063 at a challenge dose of 7.00*10e7 (cells/mouse) administered subcutaneously; settings: sc; how it was run: as §2
# [18] = test system: Staphylococcus aureus; experiment: In vitro antibacterial activity against clinical isolates methicillin-resistant Staphylococcus aureus was determined
# How it was run: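 2-fold agar dilution on Müller-Hinton agar. Overnight broth cultures were diluted to about 10^6 CFU/mL, and 10^4 CFU/spot was applied to plates with graded drug concentrations.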
SMILES,MIC [1] [µg/mL],MIC [2] [µg/mL],MIC [3] [µg/mL],MIC [4] [µg/mL],MIC [5] [µg/mL],MIC [6] [µg/mL],MIC [7] [µg/mL],MIC [8] [µg/mL],also measured
CC(C)=CC[n+]1ccc(SCC2=C(C(=O)O)N3C(=O)[C@@H](NC(=O)/C(=N\OC4CCCC4)c4csc(N)n4)[C@H]3CO2)cc1.O=S(=O)([O-])O,0.2,0.78,0.2,1.56,1.56,12.5,12.5,0.78,
Nc1nc(/C(=N/OC2CCCC2)C(=O)N[C@@H]2C(=O)N3C(C(=O)O)=C(CSc4cc[n+](CC(=O)c5ccccc5)cc4)OC[C@H]23)cs1.O=S(=O)([O-])O,0.39,1.56,0.2,3.13,1.56,25,12.5,1.56,
Nc1nc(/C(=N/OC2CCCC2)C(=O)N[C@@H]2C(=O)N3C(C(=O)O)=C(CSc4cc[n+](CC(=O)N5CCOCC5)cc4)OC[C@H]23)cs1.O=S(=O)([O-])O,0.2,0.78,0.2,1.56,1.56,6.25,12.5,0.78,
C#CC[n+]1ccc(SCC2=C(C(=O)O)N3C(=O)[C@@H](NC(=O)/C(=N\OC4CCCC4)c4csc(N)n4)[C@H]3CO2)cc1.O=S(=O)([O-])O,0.1,0.39,0.2,1.56,1.56,6.25,6.25,0.39,
N#CC[n+]1ccc(SCC2=C(C(=O)O)N3C(=O)[C@@H](NC(=O)/C(=N\OC4CCCC4)c4csc(N)n4)[C@H]3CO2)cc1.O=S(=O)([O-])O,0.2,0.39,0.2,1.56,1.56,6.25,12.5,0.39,
CC(=O)C[n+]1ccc(SCC2=C(C(=O)O)N3C(=O)[C@@H](NC(=O)/C(=N\OC4CCCC4)c4csc(N)n4)[C@H]3CO2)cc1.O=S(=O)([O-])O,0.2,0.39,0.2,0.78,0.78,6.25,6.25,0.39,ED50 [9]: 0.18 mg/kg; ED50 [10]: 2.76 mg/kg
CNC(=O)C[n+]1ccc(SCC2=C(C(=O)O)N3C(=O)[C@@H](NC(=O)/C(=N\OC4CCCC4)c4csc(N)n4)[C@H]3CO2)cc1.O=S(=O)([O-])O,0.2,0.39,0.2,1.56,1.56,12.5,6.25,0.78,ED50 [9]: 0.18 mg/kg; ED50 [10]: 2.27 mg/kg
CC(C)(C)C(=O)C[n+]1ccc(SCC2=C(C(=O)O)N3C(=O)[C@@H](NC(=O)/C(=N\OC4CCCC4)c4csc(N)n4)[C@H]3CO2)cc1.O=S(=O)([O-])O,0.39,1.56,0.2,3.13,1.56,25,6.25,1.56,
NC(=O)C[n+]1ccc(SCC2=C(C(=O)O)N3C(=O)[C@@H](NC(=O)/C(=N\OC4CCCC4)c4csc(N)n4)[C@H]3CO2)cc1.O=S(=O)([O-])O,0.05,0.2,0.1,1.56,1.56,3.13,6.25,0.2,
CN(C)C(=O)C[n+]1ccc(SCC2=C(C(=O)O)N3C(=O)[C@@H](NC(=O)/C(=N\OC4CCCC4)c4csc(N)n4)[C@H]3CO2)cc1.O=S(=O)([O-])O,0.39,0.78,0.2,1.56,1.56,12.5,12.5,0.78,
C=CC[n+]1ccc(SCC2=C(C(=O)O)N3C(=O)[C@@H](NC(=O)/C(=N\OC4CCCC4)c4csc(N)n4)[C@H]3CO2)cc1.O=S(=O)([O-])O,0.05,0.39,0.1,1.56,0.78,6.25,6.25,0.39,
Nc1nc(/C(=N/OC2CCCC2)C(=O)N[C@@H]2C(=O)N3C(C(=O)O)=C(CSc4cc[n+](CC(=O)N5CCC(O)CC5)cc4)OC[C@H]23)cs1.O=S(=O)([O-])O,0.39,0.78,0.2,3.13,3.13,12.5,25,1.56,
CCC(=O)C[n+]1ccc(SCC2=C(C(=O)O)N3C(=O)[C@@H](NC(=O)/C(=N\OC4CCCC4)c4csc(N)n4)[C@H]3CO2)cc1.O=S(=O)([O-])O,0.2,0.39,0.2,1.56,1.56,6.25,6.25,0.39,MIC50 [11]: 3.13 µg/mL; MIC80 [11]: 3.13 µg/mL; MIC90 [11]: 6.25 µg/mL; ED50 [12]: 0.56 mg/kg; ED50 [9]: 0.22 mg/kg; ED50 [13]: 1 mg/kg; ED50 [14]: 0.15 mg/kg; MIC50 [15]: 0.025 µg/mL; MIC80 [15]: 0.05 µg/mL; MIC90 [15]: 0.05 µg/mL; MIC [16]: 6.25 µg/mL; ED50 [17]: 5.23 mg/kg; MIC50 [18]: 6.25 µg/mL; MIC80 [18]: 6.25 µg/mL; MIC90 [18]: 6.25 µg/mL
CC(C)(C)NC(=O)C[n+]1ccc(SCC2=C(C(=O)O)N3C(=O)[C@@H](NC(=O)/C(=N\OC4CCCC4)c4csc(N)n4)[C@H]3CO2)cc1.O=S(=O)([O-])O,0.39,1.56,0.2,3.13,1.56,25,12.5,1.56,
CC1(C)S[C@@H]2[C@H](NC(=O)[C@H](N)c3ccccc3)C(=O)N2[C@H]1C(=O)O [AMPICILLIN],,,,,,,,,ED50 [12]: 8.23 mg/kg; MIC50 [15]: 3.13 µg/mL; MIC80 [15]: 3.13 µg/mL; MIC90 [15]: 3.13 µg/mL
CO[C@@]1(NC(=O)CSC(F)F)C(=O)N2C(C(=O)O)=C(CSc3nnnn3CCO)CO[C@@H]21 [FLOMOXEF],0.39,0.1,0.39,0.78,100,> 100,50,0.1,MIC50 [11]: > 100 µg/mL; MIC80 [11]: > 100 µg/mL; MIC90 [11]: > 100 µg/mL; ED50 [12]: 18.6 mg/kg; ED50 [13]: 8.52 mg/kg; ED50 [14]: 0.43 mg/kg; MIC50 [15]: 3.13 µg/mL; MIC80 [15]: 6.25 µg/mL; MIC90 [15]: 6.25 µg/mL; MIC [16]: 25 µg/mL; ED50 [17]: > 200 mg/kg; MIC50 [18]: 25 µg/mL; MIC80 [18]: 100 µg/mL; MIC90 [18]: 100 µg/mL
